Screens (PubChem BioAssay)
Only some compounds are listed: those with a hit (about 11% of all), similar ones and a draw of the others.
SF-1 act: activators of human nuclear receptor SF-1 | Q13285 | CHO-K1 Gal4-SF-1 LBD luciferase reporter; % increase over DMSO SF-1-specific signal | activation, % at 10 µM | 65,000 compounds, 1.9% hits | AID 522;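 active means activation above the mean activation of all tested compounds plus 3 SD, cut at about 50% in these data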
Target sequence (Q13285 whole entry, looked up, the tested form may be a part): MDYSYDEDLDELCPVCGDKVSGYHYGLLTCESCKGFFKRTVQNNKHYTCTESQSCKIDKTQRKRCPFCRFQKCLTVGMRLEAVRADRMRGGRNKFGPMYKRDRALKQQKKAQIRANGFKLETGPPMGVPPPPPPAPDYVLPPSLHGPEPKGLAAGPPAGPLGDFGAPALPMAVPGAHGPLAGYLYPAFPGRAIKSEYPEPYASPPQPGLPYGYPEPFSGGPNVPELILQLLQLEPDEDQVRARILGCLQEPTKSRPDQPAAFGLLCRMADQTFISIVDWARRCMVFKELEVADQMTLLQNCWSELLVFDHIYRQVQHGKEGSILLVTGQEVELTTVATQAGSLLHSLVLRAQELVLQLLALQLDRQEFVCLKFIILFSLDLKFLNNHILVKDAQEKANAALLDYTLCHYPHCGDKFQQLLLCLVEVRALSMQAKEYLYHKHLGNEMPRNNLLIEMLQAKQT
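Assay system – CHO-K1 cells with Gal4–hSF-1 LBD chimera plus Gal4-driven luciferase · Quantity – 4,000 cells per well · Times – compound added 1 h post-seeding, 20 h exposure at 37 °C, 5% CO2 · Measured by – luciferase light emission · Benchmarks – DMSO and mock-transfected background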
M1 ag: M1 muscarinic receptor agonism; CHO-M1 cells, Fluo-4 calcium fluorescence, agonist mode; hits give high values; B-score at 10 µM; 64,000 compounds, 3% hits;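 active means fluorescence rise, raw or as B-score row- and column-corrected plate score, outside the 99.7% band of its plate's samples, either direction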
RORa activator: activates the human nuclear receptor RORA | AID 560 | P35398 | CHO-K1 Gal4-RORA LBD luciferase reporter, luminescence; percent increase over mock-subtracted basal signal | activation, % at 10 µM | 65,000 compounds, 1.5% hits;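 active means activation above the mean of all tested compounds plus 3 SD, cut at about 49% in these data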;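 further: 0% = DMSO-treated RORA cells and 100% = added signal equal to DMSO minus mock-transfected cells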
D1 mod: allosterically modulates the human D1 dopamine receptor. HEK293 D1, CRE-luciferase, dopamine EC30 potentiation; actives deviate in either direction. 58,000 compounds, 5.9% hits. AID 641. B-score at 10 µM;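 active means luminescence count or its row- and column-corrected plate score outside the 99.7% band of the plate's sample wells, on either side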
M1 antagonist: M1 muscarinic receptor (rat) antagonism | P08482 | CHO-M1 cells, Fluo-4 calcium, ACh EC80 antagonist mode; hits give low values | B-score at 10 µM | 64,000 compounds, 3.4% hits | AID 628;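 active means calcium fluorescence response, raw or row-and-column corrected B-score, differing from the plate sample mean either way at a set confidence level, mostly lower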
mHtt clearance: mutant huntingtin protein clearance | inhibition, % at 1.5 µM | HeLa Exon1htt(103Q)mCFP, aggregate imaging; zero = plate's median compound well | 47,000 compounds, 0.42% hits | AID 853;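 active means inhibition of aggregate fluorescence above about 70%, also judged a hit by eye on the cell image, limit read from the data, passing the limit was not always enough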;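 further: cells exposed to compound for three days before fixation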
M1 antag confirm: M1 muscarinic receptor (rat) antagonism, confirmed; 1,700 compounds, 43% hits; CHO-M1 cells, Fluo-4 calcium, ACh EC80 antagonism; hits give low values; calcium response (max-min fluorescence) at 10 µM; shares compounds with M1 antagonist;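 active means calcium response below the same-plate mean of wells given acetylcholine alone at its 80%-effect dose, minus 3 SD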;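 further: raw fluorescence intensity difference in arbitrary instrument units and not normalized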
mGluR4 antag: mGluR4 (human) activity, M1 antagonist secondary assay; shares compounds with M1 antagonist; CHO-mGluR4 calcium flux, Fluo-4 fluorescence, glutamate EC80; hits give low values; fluorescence response (max-min) at 10 µM; 1,700 compounds, 0.9% hits;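 active means fluorescence response below the plate's average for near-maximal glutamate wells, less 3 SD of those wells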;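 further: raw unnormalized fluorescence span taken in the window right after glutamate addition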
* marks the source's active call; other numbers are inactive results; . = no result given.

SMILES | SF-1 act | M1 ag | RORa activator | D1 mod | M1 antagonist | mHtt clearance | M1 antag confirm | mGluR4 antag
CC1CCCN(C(C(=O)Nc2ccc3c(c2)OCO3)c2ccccc2)C1 (stereo unspecified) | -8 | 0.16 | -5 | -0.85 | -5* | . | 479* | 253
CCOC(=O)c1sc(Nc2ccccc2)nc1C | . | . | . | . | . | -111 | . | .
O=C(NCc1ccccc1)N1CCN(c2ccc(Cl)c(Cl)c2)CC1 | -43 | -1.2 | -44 | 0.0022 | -0.77 | -8 | . | .
COc1ccc(S(=O)(=O)N2CCN(C3CCN(Cc4ccccc4)CC3)CC2)cc1 | 10 | 0.81 | -15 | 0.0017 | -11* | -30 | 189* | 211
O=C(Nc1ccc2snnc2c1)N1CCN(c2ccccc2)CC1 | . | 0.068 | . | -1.3 | -0.54 | -22 | . | .
CN(C)c1ccc(C2CC(=O)NC3=C2C(=O)CC(C)(C)C3)cc1 (stereo unspecified) | -1 | 0.25 | 11 | . | -0.042 | 18 | . | .
COc1cccc2cc(-c3cn4ccc(C)cc4n3)c(=O)oc12 | . | . | . | . | . | -22 | . | .
Clc1ccccc1Cn1nnc2c(Nc3ccccc3)ncnc21 | 20 | -0.082 | -9 | 1.3 | 1.3 | . | . | .
Cc1ccc(C(=O)CC2(O)C(=O)N(C)c3ccc(Br)cc32)c(C)c1 (stereo unspecified) | -13 | -0.38 | 24 | -0.16 | -2.2* | 20 | 642 | 186
CN1CCN(c2ccccc2NC(=O)c2ccc(OCc3ccccc3)cc2)CC1 | -2 | 4.2 | 1 | -4.6* | -2.2* | 8 | 403* | 277
CCN1CCN(CCCNC(=O)c2cc3sccc3n2CC)CC1 | -5 | -0.031 | 0 | -0.28 | -1.6* | 2 | 611 | 231
Cc1cc(Cl)ccc1OCCCC(=O)NC1CCN(C)CC1 | 8 | -0.77 | 8 | -2 | -2.9* | . | 479* | 211
CCN(Cc1ccccc1)C(=O)CSc1nc(C)cc(C)c1C#N | -26 | -0.21 | -16 | -0.75 | -2.4* | . | 551 | 238
CC1(C)NC(=O)N(CC(O)COc2cc3ccccc3cc2C(=O)N2CCCCC2)C1=O (stereo unspecified) | -1 | 0.49 | -2 | . | -3* | 46 | 638 | 243
COc1ccc(-c2nsc3c(N4CCN(S(=O)(=O)c5ccccc5)CC4)ncnc23)cc1 | 3 | -1 | -14 | 0.52 | -0.5 | . | . | .
O=C(CN(Cc1ccc2c(c1)OCO2)C(=O)CSc1nc2ccccc2o1)NC1CCCCC1 | 1 | 0.45 | -5 | -0.022 | -0.17 | -14 | . | .
CC1CCCN(Cc2nc3c(c(=O)n(C)c(=O)n3C)n2Cc2c(F)cccc2Cl)C1 (stereo unspecified) | -8 | 0.58 | -1 | 0.24 | -1* | . | 653 | 200
CN(CCC#N)CC(=O)Nc1ccc(NC(=O)CN(C)CCC#N)cc1 | 2 | 0.74 | -12 | . | -14* | . | 697 | 242
CC(C)OC(=O)CC12CN(C)CC(CC(=O)OC(C)C)(CN(C)C1)C2=O | . | . | . | . | . | 21 | . | .
O=C(c1ccc2c(=O)n(C3CCCC3)c(=S)[nH]c2c1)N1CCN(C2CCCCC2)CC1 | -4 | 0.26 | -4 | 0.5 | -0.059 | -41 | . | .
O=C(O)CCCCCN1C(=O)CSC1=S | -32 | 0.29 | -59 | -0.018 | -6.4* | . | 667 | 241
CN1C(=O)c2ccccc2C(C(=O)O)C1c1cn(C)c2ccccc12 (stereo unspecified) | -9 | -0.9 | -11 | 0.23 | 0.02 | . | . | .
Cc1onc(-c2c(Cl)cccc2Cl)c1C(=O)N1CCc2ccccc2C1 | . | . | . | . | . | -72 | . | .
Cc1c(C(=O)OCCN2CCCCC2)oc2ccccc12 | 21 | 0.61 | 4 | -0.05 | -10* | 22 | 13* | 226
COc1cccc(NC(=O)CSc2nnc(-c3cc(C)n(-c4ccccc4)c3C)o2)c1 | -67 | 0.21 | -71 | -2.9 | -2.6* | . | 504 | 237
SMILES | SF-1 act | M1 ag | RORa activator | D1 mod | M1 antagonist | mHtt clearance | M1 antag confirm | mGluR4 antag
CN(C)CCCOC(=O)Cc1ccc(Cl)cc1 | -2 | 0.046 | 4 | -0.19 | -2.3* | -8 | 463 | 198
CCOC(=O)N1CCC(NC(=O)CCc2c(C)nc3c(c(C)nn3C(C)(C)C)c2C)CC1 | 1 | -0.072 | 26 | -0.33 | -1* | -65 | 430 | 228
COc1cccc(-c2nc(CS(=O)(=O)CC(=O)NCCCN3CCc4ccccc4C3)c(C)o2)c1 | 9 | -2 | -22 | -0.12 | -1.8* | -19 | 419 | 202
Cc1ccc(-n2c(CNc3ccc(F)cc3)nnc2SCC(N)=O)cc1 | . | . | . | . | . | -38 | . | .
CCOC(=O)N1CCC(NC(=O)CN2C(=O)C(CC)Oc3ccc(C)cc32)CC1 (stereo unspecified) | 2 | -0.43 | -14 | 1.1 | -5.7* | . | 665 | 204
O=C(NC(=O)c1ccccc1)NC1(C(F)(F)F)OCCO1 | 25 | 0.22 | 46 | -0.25 | -19* | . | 695 | 181
CCOC(=O)Nc1c(C(=O)OC)[nH]c2cccc(OC)c12 | -8 | -0.61 | 25 | -0.24 | 0.23 | . | . | .
N#CCCN1CCN(S(=O)(=O)c2ccc(S(=O)(=O)NCc3ccccc3)cc2)CC1 | 14 | 0.52 | 12 | -0.11 | -3.4* | . | 673 | 255
Cc1ccccc1N1CCN(S(=O)(=O)c2ccc3oc(=O)ccc3c2)CC1 | -5 | 0.14 | 16 | -0.66 | -3.3* | -28 | 557 | 233
CCN1C/C(=C\c2cccc(C)c2)c2nc3ccccc3c(C(=O)O)c2C1 | . | . | . | . | . | -54 | . | .
COc1ccc2cc(CN(CCO)C(=O)c3ccccc3F)c(=O)[nH]c2c1 | -15 | -0.0075 | -9 | -0.23 | -2.7* | . | 670 | 249
Cc1ccc(-c2csc(N(CCCN3CCOCC3)C(=O)c3ccco3)n2)cc1 | 7 | 2.3 | 18 | -0.12 | 0.42 | 36 | . | .
CC(=O)n1nc(-c2ccco2)nc1N | 0 | -0.65 | -3 | -0.95 | -0.48 | -42 | . | .
O=c1/c(=C\c2cccn2-c2ccccc2)sc2nc3ccccc3n12 | 24 | 8.4 | 17 | . | -0.13 | . | . | .
Nc1nc2c3ccccc3nc(C3CC3)n2n1 | -4 | . | 4 | . | . | . | . | .
